Assay: Toxicity liver stage against HepG2, at 10uM
Format: cell-based
Design: test concentration 10 uM, cell line HepG2-A16-CD81EGFP
Conditions: human, HepG2-A16-CD81EGFP cells; read-out: INHIBITION
Summary of the method: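 Uninfected HepG2-A16-CD81EGFP cells, 3 × 10^3 per well, 1536-well, plated on prespotted compound at 10 μM final, parasite-free screening media added to match infected plates; puromycin 10 μM positive, DMSO 0.5% negative; run in parallel with 48 h PbLuc assay at 37 °C, 5% CO2; viability by CellTiter-Glo luminescence, normalized to controls.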

| SMILES | cytotoxicity at 10 µM [%] |
| --- | --- |
| O=C(O)C[C@@H]1CCN(C(=O)c2cccs2)C[C@@H]1CCN1CCCCC1 | 2.4 |
| COc1ccc(Cl)cc1Nc1nc(N)c(C(C)=O)s1 | 2.52 |
| COCCNC(=O)CNC(=O)c1nc(Cc2c(Cl)cccc2Cl)no1 | 5.64 |
| CC(C)n1nc(O)c2c1NC(=O)CSC2c1cnn(C)c1 (configuration not stated) | -5.28 |
| CCS(=O)(=O)N1CC(c2nc(-c3cccs3)no2)C1 | -7.3 |
| CCOc1ccccc1NC(=O)NCC(C)(O)CCSC (configuration not stated) | -6.14 |
| CC(C)COCC1CN(Cc2ccoc2)Cc2ncn(C)c21 (configuration not stated) | 4.53 |
| COCC(=O)N1CC[C@H]2C[C@@H](c3nnc(C4CC4)o3)O[C@@H]2C1 | -6.77 |
| COc1ccc(Nc2nc3c(C)nn(C)c3c(=O)n2C)cc1 | -0.103 |
| COc1ccc(-c2cc3nc(CCNC(=O)C4CC4)nn3cn2)cc1 | 8.38 |
| O=C(c1cccnc1)N1CCCC(c2ccnc3nccn23)C1 (configuration not stated) | 6.2 |
| CC(=O)N1CCC(C)(c2cc(C(=O)NCC3CC3)nc(C)n2)CC1 | 2.87 |
| COCCN1CCC(C)(c2cc(O)[nH]n2)CC1 | 2.02 |
| Cc1ncc(CN)c(-c2cn(C)c3ccccc23)n1 | 2.97 |
| Cc1ccc(C)c2c(C)c(C(=O)NCC[S+](C)[O-])[nH]c12 (configuration not stated) | 3.03 |
| Cc1ncc(CN(C)C)c(C2CCCN2c2ncccn2)n1 (configuration not stated) | -0.6 |
| CC(C)(C)c1nc(CN(Cc2ccccc2Cl)C2CCCC2)no1 | 3.25 |
| CCc1ncc2c(n1)CN(CC1CCCCO1)CC2 (configuration not stated) | -21.1 |
| Cc1ccc(CC(=O)NCC(O)c2ccc(Cl)cc2Cl)cn1 (configuration not stated) | -10.1 |
| CC(C(=O)NC(C)(C)C)S(=O)(=O)Cc1noc(C(C)(C)C)n1 (configuration not stated) | -10.8 |
| CN(CC(=O)N(C)C)Cc1ccc(C#N)cc1F | 6.56 |
| CC(NC(=O)c1cccc[n+]1[O-])C1CC1 (configuration not stated) | 5.31 |
| CC1COCCN1C(=O)COc1ccc(Oc2ccccn2)cc1 (configuration not stated) | -8.87 |

| SMILES | cytotoxicity at 10 µM [%] |
| --- | --- |
| O=C(CCc1ccc(OC(F)(F)F)cc1)N1CCCS1(=O)=O | 3.42 |
| CCCNC(=O)CCNC(=O)N1CCC(=Cc2ccccc2)CC1 | 1.47 |
| O=C(N1CCN(c2ccccc2O)CC1)C1(O)Cc2ccccc2C1 | 0.0894 |
| COC1CCN(CCNC(=O)C2CCCCC2)CC1 | 0.545 |
| Cc1ccccc1CS(=O)(=O)Cc1nc(C2CC2)no1 | 4.49 |
| O=C(COC1CCCC1)N1CCCN(c2ncccn2)CC1 | 15.9 |
| CCN(CC)C(=O)CCNC(=O)N(C)Cc1ccc(SC)c(OC)c1 | -7.9 |
| CC(C)N1CCC(NC(=O)NC2CCOc3ccc(Br)cc32)CC1 (configuration not stated) | -6.64 |
| CC(=O)NCCCNC(=O)Nc1ccccc1-n1nc(C)cc1C | 6.57 |
| CN(Cc1cccc(C#N)c1)S(=O)(=O)N1CCOCC1 | 6.95 |
| O=C(Cc1csc(-c2ncccn2)n1)N1CCN2CCCCC2C1 (configuration not stated) | 7.94 |
| Cc1ccsc1CNCc1c(C(C)C)nn(C)c1N1CCOCC1 | 8.42 |
| Cc1nccn1-c1cc(CNC(=O)C2CCC(=O)NC2)ccn1 (configuration not stated) | 4.83 |
| Cc1nnc2ccc(N3CCC4(CCOC4)C3)nn12 (configuration not stated) | 4.29 |
| CCC(=O)Nc1cc(Br)cn(C)c1=O | -1.34 |
| O=C(NCCCc1cccs1)N1CCCCC1CCO (configuration not stated) | 6.06 |
| CC(C)C(C)NC(=O)CN1CCSCC1 (configuration not stated) | -0.662 |
| CN(C)c1ccc(CCCNC(=O)NCC(O)c2ccsc2)cc1 (configuration not stated) | -6.88 |
| CCOCCN1CCN(Cc2nnc(-c3ccco3)o2)CC1 | -53.1 |
| O=C(CCc1ccccn1)NCC(O)c1ccc(Cl)cc1Cl (configuration not stated) | 8.54 |
| COc1cccc(CNC(=O)Nc2ccc3[nH]nnc3c2)c1OC | 3.2 |
| Cc1cc(=O)c(C(=O)Nc2cccc(CCN3CCCC3)c2)c[nH]1 | 7.49 |
| Cn1cc(CNCCNC(=O)Cc2ccccc2)c(-c2cccnc2)n1 | 13.1 |

| SMILES | cytotoxicity at 10 µM [%] |
| --- | --- |
| CCC1CCCN(S(=O)(=O)c2cnc3onc(C)c3c2)C1 (configuration not stated) | 4.72 |
| CC(C)(CO)CCCNC(=O)NC1(c2ccccc2F)CC1 | 9.08 |
| CN(C)C(=O)c1cccn1-c1ccc2c(c1)OCCO2 | 12.6 |
| COCc1cccc(NC(=O)N(C)Cc2ncc(C)c(OC)c2C)c1 | -1.01 |
| CCc1ccc(C(=O)O)cc1S(=O)(=O)Nc1ccc(=O)n(C)c1 | 11.7 |
| NS(=O)(=O)c1cnc(NCC2(c3ccccc3)CCC2)s1 | -4.88 |
| OCCN(Cc1nc(-c2ccc3c(c2)OCO3)no1)CC1CC1 | 8.37 |
| Cc1ccc2c(c1)OC(C)CN2C(=O)CCc1cscn1 (configuration not stated) | -48.5 |
| CC(NCc1cccc(S(=O)(=O)N(C)C)c1)c1ccccn1 (configuration not stated) | -10.5 |
| Cc1cccc(C(=O)N2CCn3cc(CNC(=O)CC4CC4)nc3C2)n1 | -78.4 |
| O=C(c1ccco1)N1CCCn2cnc(COCC3CC3)c2C1 | -75.9 |
| CN1CCC(CNC(=O)c2ccc3cccc(Cl)c3n2)C1 (configuration not stated) | -8.93 |
| COC(=O)C1C=CCN1C(=O)c1cc(COc2ccccc2)[nH]n1 (configuration not stated) | -4.45 |
| O=C(O)c1ccccc1C1CCN(Cc2ccc(-c3cc[nH]n3)o2)C1 (configuration not stated) | -10.2 |
| Cc1nc(O)cc(C2CCN(C(=O)c3[nH]nc4c3CC(C)CC4)CC2)n1 (configuration not stated) | 3.06 |
| Cc1cnccc1N1CCN(C(=O)C2CC3(CCNCC3)CN2)CC1 (configuration not stated) | -13.7 |
| CCN(CC)C(=O)c1ccc(Cl)c(NC(=O)c2cc[nH]n2)c1 | 7.86 |
| O=C(Cc1cccnc1)NC1CCCN(CCCc2ccccc2)C1 (configuration not stated) | 11.5 |
| CCn1cc(CN2CCCC(c3[nH]ncc3-c3ccc(F)cc3)C2)cn1 (configuration not stated) | 1.63 |
| CNc1nc(C(=O)N2CCn3nc(C(=O)OC)cc3C2)cs1 | -8.61 |
| CC(C)C(=O)N1CCC(CNc2nc(C(C)C)nc3c2cnn3C)CC1 | -4.25 |
| O=C(C1CCCN(C2CCOCC2)C1)N1Cc2ccccc2C1 (configuration not stated) | 2.49 |
| COc1cc(C)cc(C(C(=O)O)N2CCN(C3CCCC3)CC2)c1OC (configuration not stated) | -4.27 |

| SMILES | cytotoxicity at 10 µM [%] |
| --- | --- |
| O=C(NC1CC1)C1CNCCN1C(=O)COc1ccc2c(c1)OCO2 (configuration not stated) | -1.74 |
| CC(C)C1CN(C(=O)c2cc(=O)[nH]c(=O)[nH]2)CCC(=O)N1CC1CC1 (configuration not stated) | 1.08 |
| CCN(CC)C(=O)[C@@H]1C[C@H](N)CN1c1noc(-c2ccccc2)n1 | -49.8 |
| O=C(c1cn(CCN2CCCCC2)nn1)N1CCCO1 | 5.87 |
| CCc1cc(NCCN2CCNC2=O)n2nccc2n1 | -3.04 |
| Cc1nonc1CN(C)Cc1nc(-c2cccc(F)c2F)oc1C | -2.71 |
| Cn1c(CN2CCOCC2)nnc1C1CCCN(CC(N)=O)C1 (configuration not stated) | 5.23 |
| CC(=O)c1cc(CN2C[C@@H](CN3CCC(O)CC3)[C@@H](CO)C2)n(C)c1 | 7.58 |
| O=C1NC(C(=O)NCc2cccnc2Oc2ccc(F)cc2F)CO1 (configuration not stated) | -1.32 |
| COc1ccc(F)c(CN2CC(=O)N(c3ccccc3C)CC2C)c1 (configuration not stated) | -0.757 |
| O=C(COc1ccc2cccnc2c1)N1CCN[C@H]2CS(=O)(=O)C[C@H]21 | 7.98 |
| CCN(CC)c1ccc(-c2ccc(C)c(S(N)(=O)=O)c2)nn1 | -7.99 |
| Nc1ccnc(C(=O)N2CCCC3(CCC(=O)N(C4CCCC4)C3)C2)c1 (configuration not stated) | -19.8 |
| COc1cccc(-c2cc(NCC(=O)O)nc3[nH]ccc23)n1 | 8.09 |
| Cc1cc(N(C)CCN(C)C)n2nc(C)cc2n1 | 7.77 |
| COc1cc(N2CCC(c3nccn3Cc3ccccn3)CC2)ncn1 | -14.2 |
| O=C(c1cn2ccsc2n1)N1CCOCC(O)(CN2CCCC2)C1 (configuration not stated) | 4.6 |
| COC(=O)NCc1cc2n(n1)CCCN(C(C)=O)C2 | -2.26 |
| CCC(NC(=O)C1CC1)c1ccccc1OCC(=O)N1CCCC1 (configuration not stated) | -9.16 |
| CN1CCCC1CNC(=O)CCCOc1cccc(Br)c1 (configuration not stated) | -11.3 |
| Cn1ccnc1CC1CCCN(Cc2noc(C3CC3)n2)C1 (configuration not stated) | -5.68 |
| Cc1cccc(-n2c(C)cc(C(=O)NS(C)(=O)=O)c2C)c1 | -4.08 |
| Cc1ccc(NC2CCN(C(=O)c3cc(C)sc3C)CC2)nn1 | -5.59 |

| SMILES | cytotoxicity at 10 µM [%] |
| --- | --- |
| Fc1ccc(-c2nnc(CN3CCCC3Cn3cncn3)o2)cc1 (configuration not stated) | -10.5 |
| Cc1cnc(CN(C)C2CCN(CCc3ccccn3)CC2)cn1 | -12.1 |
| COCCN1CCN(CCS(=O)(=O)C(F)(F)F)CC1C (configuration not stated) | -5.77 |
| Cc1cnn(CC2CCCN2Cc2nnc(Cc3ccccc3)o2)c1 (configuration not stated) | -11.7 |
| Cc1cc(C2CCCN2Cc2ccn(C)c(=O)c2)no1 (configuration not stated) | -9.03 |
| Cc1nc2ccccc2c(=O)n1CCC(=O)N1CCNC(=O)C1 | -19 |
| c1ccc(-c2cnc(CN3CCn4c(nnc4C4CC4)C3)o2)cc1 | -7.67 |
| CCOc1ncccc1NC(=O)NCC(O)c1ccccc1OC (configuration not stated) | -8.36 |
| Cc1ccc(C(=O)N2CCN(Cc3ccsc3)CC2)n1C | 0.914 |
| CCc1nc(C2CCCN2C(=O)c2cc(C3CC3)[nH]n2)no1 (configuration not stated) | 1.03 |
| CCOCCN1CCCC(c2cc(C(N)=O)[nH]n2)C1 (configuration not stated) | 3.78 |
| Cc1cnn(CC2CCCCN2C(=O)c2cc(C(N)=O)cs2)c1 (configuration not stated) | 2.02 |
| Cc1nc2ccccc2nc1CN1CCCC1Cn1cncn1 (configuration not stated) | -1.28 |
| CN(Cc1ccsc1)C(=O)CS(=O)(=O)Cc1ccc(Cl)c(Cl)c1 | -0.987 |
| O=C1NC2(CCN(C(=O)N3CCOCC3)CC2)CC1c1cccnc1 (configuration not stated) | -128 |
| CNC(=O)CN1CC[C@H]2CN(C(=O)c3cccn3C)C[C@H]2C1 | 2.31 |
| O=C(NCc1ccco1)[C@H]1C[C@@H]2CCN(c3ncccn3)C[C@H]2O1 | 7.1 |
| CC(=O)N1CCC(c2nc3ccc(NC4CCC4)cn3n2)CC1 | -107 |
| Cc1ncccc1NC(=O)[C@@H]1C[C@@H]2CCN(Cc3cccs3)C[C@H]2O1 | -72.9 |
| CSc1nc(N)cc(N2C[C@H]3CC[C@@H](C2)N(Cc2cscn2)C3=O)n1 | -12 |
